Experimental data taken from ChEMBL document CHEMBL1121519, “Basic antiinflammatory compounds. N,N',N''-Trisubstituted guanidines” (J Med Chem, 1980).

Columns and labels:
Rattus norvegicus = experiment: Percent inhibition of carrageenan paw edema in rat, administered orally at a dose of one tenth of oral lethal dose in mice; type: functional
Method in brief: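 1 h later, 0.1 mL of 1% carrageenan was injected into the right hind-paw plantar tissue. Paw swelling was measured by mercury-displacement plethysmometry 3 h after carrageenan, compared with controls.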

[1] = biological target: Cyclooxygenase (Bos taurus) (UniProt O62664+O62698); experiment: Inhibition of prostaglandin synthetase in bovine seminal vesicle microsomes using Beckman liquid scintillation counter at 10 e-5 M; conditions: Microsome
[2] = Lethal dose in mice determined by Litchfield and Wilcoxon methods after peroral administration.; type: toxicity, organism-based; conditions: mouse, in vivo, po
Method in brief: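 Median lethal dose found after oral dosing of mice, four mice per dose level, and calculated by the Litchfield–Wilcoxon method.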

Structure (SMILES) | Inhibition (Rattus norvegicus) [%] | inhibition [1] [%] | LD50 [2] [mg/kg]
Cc1cc(N/C(=N/C2CCCCC2)Nc2ccccn2)c2ccccc2n1 | 23 | 0.4 | > 1000
CC(C)(C)/N=C(\Nc1ccc(Cl)cn1)Nc1nccs1 | 31 | 1 | > 1000
Cc1nc2ccccc2cc1N/C(=N\C(C)(C)C)Nc1nccs1 | 24 | 2.3 | > 1000
Cc1cc(N/C(=N/C(C)(C)C)Nc2ccccn2)c2ccccc2n1 | 36 | 30.1 | > 1000
CC(C)Cc1cc(N/C(=N/C(C)(C)C)Nc2nccs2)c2ccccc2n1 | 33 | 20 | 600
Cc1cc(N/C(=N/C2CCCC(C)C2C)Nc2nccs2)c2ccccc2n1.Cl (stereo unspecified) | 47 | 7 | > 1000
Cc1cc(NC(=N)NC2CCCCC2)c2ccccc2n1 |  |  | > 1000
CC(C)(C)/N=C(\Nc1nccs1)Nc1ccnc2cc(C(F)(F)F)ccc12 | 32 |  | > 1000
Cc1cc(N/C(=N/C(C)(C)C)NCCO)c2ccccc2n1 | 40 | 2.8 | 600
CCC(C)/N=C(/Nc1nccs1)Nc1cc(C)nc2ccccc12 (stereo unspecified) | 57 | 10.5 | 400
Cc1c(Cl)cccc1N/C(=N\C(C)(C)C)Nc1nccs1 | 17 | 9.5 | > 1000
CCC(C)(C)/N=C(\Nc1cccnc1)Nc1nccs1 | 82 | 0 | > 1000
Cc1cc(N/C(=N/C23C[C@H]4C[C@@H](C2)C[C@@H](C3)C4)Nc2nccs2)c2ccccc2n1 | 17 | 32 | > 1000
Cc1cc(N/C(=N/C(C)(C)C)Nc2nc3ccccc3s2)c2ccccc2n1 | 18 | 51.8 | > 1000
Cc1cc(N/C(=N/C(C)(C)C)Nc2nc(C)c(C)s2)c2ccccc2n1 | 19 | 64.2 | > 1000
Cc1ccc2nc(C)cc(N/C(=N/C(C)(C)C)Nc3nccs3)c2c1 | 42 | -7.5 | > 1000
CC(C)(C)/N=C(\N)Nc1nccs1.O=C(O)/C=C\C(=O)O | 54 | 29 | 600
c1ccc(-c2cc(N/C(=N/C3CCCCC3)Nc3nccs3)c3ccccc3n2)cc1 | 5 | 14 | > 1000
CC(C)Cc1cc(N/C(=N/C2CCCCC2)Nc2nccs2)c2ccccc2n1 | 40 | 11 | > 1000
CC(C)c1cc(N/C(=N/C(C)(C)C)Nc2nccs2)c2ccccc2n1 | 31 | 12.4 | > 1000
Cc1ccc2cccc(N/C(=N\C(C)(C)C)Nc3nccs3)c2n1 | 4 | 7 | > 1000
CC(C)(C)/N=C(/Nc1nccs1)Nc1cccc2cccnc12 | 8 | 4.3 | > 1000
Cc1cc(N/C(=N/CC2CCCCC2)Nc2nccs2)c2ccccc2n1 | 50 | 21 | > 1000
Cc1cc(N/C(=N/C(C)(C)C)Nc2nnc(S)s2)c2ccccc2n1 | 16 | 6 | > 1000
CC(C)(C)/N=C(\Nc1cnc2ccccc2c1)Nc1nccs1 | 36 | -1 | > 1000
CCc1cc(N/C(=N/C2CCCCC2)Nc2nccs2)c2ccccc2n1 | 24 | 67 | > 1000
Cc1cc(N/C(=N/C(C)(C)C)Nc2ccccc2)c2ccccc2n1 | 34 | 43.9 | 40
Cc1cc(N/C(=N\C(C)(C)CC(C)(C)C)Nc2nccs2)c2ccccc2n1 | 25 | 49.3 | > 1000

Structure (SMILES) | Inhibition (Rattus norvegicus) [%] | inhibition [1] [%] | LD50 [2] [mg/kg]
Cc1ccc2nccc(N/C(=N/C3CCCCC3)Nc3nccs3)c2c1 | 12 | 7.2 | > 1000
Cc1cc(N/C(=N/c2ccccc2C)Nc2nccs2)c2ccccc2n1 | 53 | 14.8 | > 1000
CC(C)(C)/N=C(\Nc1ccccn1)Nc1nccs1 | 83 | 6.9 | > 1000
Cc1cc(N/C(=N/C2CCCCC2)Nc2c(C)noc2C)c2ccccc2n1 | 17 | 19.3 | > 1000
Clc1ccc2c(N/C(=N/C3CCCCC3)Nc3nccs3)ccnc2c1 | 56 | 21.6 | > 1000
CC(C)CC(C)(C)/N=C(\Nc1ccncc1)Nc1nccs1 | 22 | 1.1 | 800
Cc1cc(N/C(=N/C2CCCCC2)Nc2ccccc2)c2ccccc2n1 | 38 | 10 | 300
CCC(C)(C)/N=C(\Nc1ncccn1)Nc1nccs1 | 20 | 27.5 | > 1000
Cc1nc2ccccc2c(N/C(=N/C2CCCCC2)Nc2nccs2)c1Cl | 19 | 8.1 | > 1000
Cc1cc(N/C(=N/C2CCCCC2)Nc2ncc(C(=O)O)s2)c2ccccc2n1 | 30 | 8.4 | > 1000
Cc1cc(N/C(=N\C(C)(C)C)Nc2nccs2)ccn1 | 13 | 14.9 | 250
CC(C)(C)/N=C(/Nc1nccs1)Nc1cccc2cnccc12 | 21 | -8.8 | > 1000
Cc1cc(N/C(=N/C2CCCCCC2)Nc2nccs2)c2ccccc2n1 | 19 | 34.8 | > 1000
CCCc1cc(N/C(=N/C2CCCCC2)Nc2nccs2)c2ccccc2n1 | 54 | 56 | > 1000
CC(C)(C)/N=C(\Nc1nccs1)Nc1ccnc2ccccc12 | 29 | 23.8 | > 1000
COc1ccc2nccc(N/C(=N/C(C)(C)C)Nc3nccs3)c2c1 | 42 | 12.7 | > 1000
CCCCC(CC)C/N=C(/Nc1nccs1)Nc1cc(C)nc2ccccc12 (stereo unspecified) | 28 | 2.1 | > 1000
COc1cc(N/C(=N\C(C)(C)C)Nc2nccs2)c2ncccc2c1 |  | 5 | > 1000
CC(C)(C)/N=C(\Nc1ccc2ccccc2n1)Nc1nccs1 | 32 |  | > 1000
CC(C)(C)/N=C(/Nc1nccs1)Nc1cccc2ncccc12 | 21 | 9 | > 1000
CC(C)(C)/N=C(\Nc1nccs1)Nc1cc(-c2ccccc2)nc2ccccc12 | 40 | < 10 | > 1000
Cc1cc(N/C(=N/C2CCCCC2)Nc2nnc(C)s2)c2ccccc2n1 | 56 | 36.2 | > 1000
CC(C)c1cc(N/C(=N/C2CCCCC2)Nc2nccs2)c2ccccc2n1 | 36 | 0 | > 1000
Cc1cc(N/C(=N\C(C)C(C)(C)C)Nc2nccs2)c2ccccc2n1 (stereo unspecified) | 36 | 4 | > 1000
CC(C)(C)/N=C(/Nc1nccs1)Nc1cccc2c(O)cccc12 | 22 |  | > 1000
CC(C)(C)/N=C(\Nc1ccncc1)Nc1nccs1 | 15 |  | 300
Cc1cc(N/C(=N/C(C)(C)C)Nc2cnccn2)c2ccccc2n1 |  |  | > 1000
